Source: PubChem BioAssay
SUMO HTRF inh: SUMOylation inhibition. P63279. HTRF SUMOylation assay, SAE1/SAE2 + UBC9, in vitro. inhibition, % at 35 µM. 290,000 compounds, 0.36% hits. AID 2006; in the data active = inhibition above about 50%, passing the limit was not always enough
CSN deneddyl inh: blocks human CSN-mediated cullin deneddylation. Q92905. Purified CSN, SCF-Nedd8-OG deneddylation, fluorescence polarization. inhibition, % at 12.5 µM. 360,000 compounds, 0.38% hits. AID 651999;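 active = pattern-corrected inhibition above about 35%, with an unprinted fluorescence ratio check between 0.5 and 1.5, limit read from the data, passing the limit was not always enough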;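 note: 0% = enzyme with substrate and 100% = substrate without enzyme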
Target sequence (Q92905 whole entry, looked up, one chain of several): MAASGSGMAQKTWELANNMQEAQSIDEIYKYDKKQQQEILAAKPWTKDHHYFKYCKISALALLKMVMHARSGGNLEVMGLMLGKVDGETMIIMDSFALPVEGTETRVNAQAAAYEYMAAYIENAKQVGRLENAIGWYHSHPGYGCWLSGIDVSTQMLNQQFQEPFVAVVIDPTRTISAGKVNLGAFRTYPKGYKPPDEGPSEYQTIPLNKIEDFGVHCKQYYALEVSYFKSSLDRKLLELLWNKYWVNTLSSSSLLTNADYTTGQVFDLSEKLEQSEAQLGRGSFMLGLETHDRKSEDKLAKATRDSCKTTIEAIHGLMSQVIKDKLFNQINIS
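Assay system: purified human Csn5 enzyme expressed in HEK293T cells; Input: 0.24 nM Csn5 enzyme, final concentration; Reagent: 10 nM SCFSkp2-Nedd8OG; Compound dosing: 12.5 µM single point; Times: reaction 90 min, room temperature; Technique: fluorescence polarization readout.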
SENP1 FRET inh: blocks the human SENP1 SUMO protease catalytic domain. Q9P0U3. recombinant SENP1 catalytic domain, CyPet-SUMO1-YPet FRET cleavage. inhibition, % at 10 µM. 360,000 compounds, 0.21% hits. AID 624204;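 active = inhibition at least 30% at 10 µM, raw YFP signal under a set limit, fluorescence ratio 0.5 to 1.5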;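 note: 0% = enzyme with DMSO and 100% = no enzyme wells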
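material = recombinant human SENP1 catalytic domain, His6-tagged | quantity = 20 pM enzyme | reagent = 25 nM SUMO1 FRET substrate | compound dosing = 10 µM single point, 0.5% DMSO | timing = 50 min enzyme reaction, room temperature, light-protected | detection = FRET, CFP and YFP emission | control set = no-enzyme low, enzyme-DMSO high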
TPT1 inhibitor: inhibitors of Candida albicans tRNA 2'-phosphotransferase TPT1; recombinant caTPT1, FP RNA substrate dephosphorylation; AID 1962; 300,000 compounds, 0.81% hits; inhibition, % at 5 µM;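 active = inhibition above the mean of all tested compounds plus 3 SD, set per screening campaign, cut at about 24% in these data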;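 note: plate controls were DMSO alone for no effect and ferristatin control at 100 nM for full effect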
HNF4A DNA FP: change in binding of human HNF4 alpha to DNA. P41235. HNF4a-FITC DNA binding, fluorescence polarization, 1 h. activity change, % at 10 µM. 360,000 compounds, 0.3% hits. AID 1224865; in the data active = activity change above about 30%, passing the limit was not always enough
Rpn11 inh: blocks the human proteasome subunit Rpn11; human 26S proteasome, Ub4-pepOG fluorescence polarization; 20S core pre-blocked with epoxomicin; 360,000 compounds, 0.59% hits; O00487; AID 588493; calls only at 20 µM;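 active = inhibition at 20 µM, scaled to each plate's controls, above about 33%, limit read from the data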
caTPT1 confirm: confirmation of Candida albicans TPT1 inhibitors; 2,400 compounds, 74% hits; recombinant caTPT1, fluorescence polarization, RNase T1 coupled; inhibition, % at 5 µM; shares compounds with TPT1 inhibitor; AID 2149;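 active = inhibition above the primary screen limit, the mean inhibition of all tested compounds plus 3 SD, cut at about 25% in these data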
RNase T1 counter: counter-screen for TPT1 inhibitors: inhibitors of Aspergillus oryzae RNase T1. shares compounds with TPT1 inhibitor. RNase T1 cleavage, fluorescence polarization, 1536-well. inhibition, % at 5 µM. 2,400 compounds, 83% hits. AID 2153;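 active = inhibition above the solvent-only control well mean plus 3 SD, limit set per screening run, cut at about 23% in these data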;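 note: plate controls were DMSO wells with enzyme for no effect and wells without RNase T1 for full effect; inhibitors block cleavage so intact labeled substrate keeps polarization high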
Target sequence (P00651 whole entry, looked up): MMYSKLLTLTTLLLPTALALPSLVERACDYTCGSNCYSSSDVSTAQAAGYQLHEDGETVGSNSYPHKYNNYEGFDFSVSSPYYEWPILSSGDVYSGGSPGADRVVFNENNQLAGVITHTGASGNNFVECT
* = called active by the depositor; i = inactive; x = no result given. Only some compounds are listed: those with a hit (about 1.8% of all), similar ones and a draw of the others.

SMILES	SUMO HTRF inh	CSN deneddyl inh	SENP1 FRET inh	TPT1 inhibitor	HNF4A DNA FP	Rpn11 inh	caTPT1 confirm	RNase T1 counter
CC(=O)NC1=NC(=O)/C(=C/c2cn(C(C)=O)nc2-c2ccccc2)S1	8	11	-24	31*	16	i	35*	47*
O=C(COC(=O)c1ccc(O)cc1)Nc1cc(S(=O)(=O)N2CCCCCC2)ccc1Cl	x	-4	1	x	3	i	x	x
Cc1ccc(C)c(S(=O)(=O)N2CCCC2CNC(=O)C(=O)NC2CCCCCC2)c1 (stereo not given)	x	1	1	1	3	i	x	x
Cc1cc(C)n(Cc2ccc(C(=O)N/N=C/c3ccc(-c4ccc([N+](=O)[O-])cc4)o3)o2)n1	x	105	-22	76*	49	x	65*	25*
N#Cc1sc2nc(C3CC3)cc(-c3ccccc3)c2c1N	32	-5	-28	4	0	i	x	x
O=C(C[n+]1ccccc1)c1ccc(-c2ccccc2)cc1	4	-2	2	40*	4	i	4	9
O=C(Nc1ccc2c(c1)OCCO2)C1C(=O)Nc2ccccc2C(=O)N1C1CCCCC1 (stereo not given)	x	-2	0	x	-2	x	x	x
Cc1ccc(C(=O)NN2C(=O)/C(=C/c3cccn3C)SC2=S)cc1	-16	21	-58	79*	88*	x	96*	112*
O=C(Cn1c(NCCO)nc2ccccc21)Nc1cccc(S(=O)(=O)N2CCCC2)c1	x	-5	-1	x	6	i	x	x
CC1(C)CC2CC(C)(CN2C(=O)COC(=O)c2cccc([N+](=O)[O-])c2)C1 (stereo not given)	x	4	0	x	-1	i	x	x
Cc1c(C)n(C)c2ccc(C(=O)NCCc3ccco3)cc12	13	10	-24	8	16	i	x	x
Cc1ccc(C(=O)C[n+]2ccc(Cc3ccccc3)cc2)cc1	6	-2	-7	0	1	i	x	x
O=C(Cn1ncc2c3ccccc3n(Cc3cccc(Cl)c3)c2c1=O)NCc1ccccn1	16	11	16	69*	26	x	84*	90*
CC(C)(C)NC(=S)N/N=C\c1ccc(-c2ccc([N+](=O)[O-])cc2)o1	15	0	-35	92*	64*	x	98*	103*
CC(=Nc1ccc(O)cc1)c1sc2ccccc2c1O	11	35	-19	55*	19	i	65*	80*
COC(=O)CC/C(O)=C1\C(=O)CC(C)(C)CC1=NCc1nc2ccccc2[nH]1	13	-4	2	34*	1	i	13	18
Nc1c(C(=O)CSc2nnc(-c3ccccc3F)o2)c(=O)[nH]c(=O)n1C1CC1	x	0	-4	x	0	i	x	x
O=C(O)c1cccc(-n2c(/C=C/c3ccccc3)nc3ccccc3c2=O)c1	4	2	3	-2	-2	i	x	x
O=C(O)c1ccc(/C=C/c2nc3ccccc3c(=O)[nH]2)cc1	22	0	1	-4	-2	i	x	x
CNC(=O)c1c(NC(=O)c2ccc(S(=O)(=O)N(C)c3ccccc3)cc2)sc2c1CCN(C(C)C)C2	-2	x	x	125*	x	x	161*	149*
COc1ccc(NC(=O)c2ccccc2F)cc1Cl	-10	0	0	8	0	i	x	x
O=C(/C=C/c1ccc([N+](=O)[O-])cc1)N1CCN(Cc2ccccc2)CC1	12	-4	1	-1	3	i	x	x
CCOC(=O)/C(C#N)=C(C)/C=C1\Sc2ccccc2N1CC	7	-70	-30	49*	-33	x	39*	50*
C=C(C)CNC(=S)Nc1cccc2cnccc12	4	0	0	1	6	i	x	x
